The values that follow come from ChEMBL document CHEMBL4706506 (Eur J Med Chem, 2020).

Broadly, the IC50 is the midpoint of a concentration-inhibition curve. Broadly, the half-life is the time in which the quantity being followed falls by half.

The structures appear in SMILES notation.

In one data set the test system is B16-F0. Kind of data set: Antiproliferative activity against mouse B16-F0 cells assessed as inhibition of cell proliferation measured after 48 hrs by CCK-8 assay. The format is functional, cell-based. The settings on record: B16F0, 48 h. The procedure, abridged: (§1)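 RPMI-1640 with 10% FBS, 37 °C, 5% CO2. Cells seeded at 1-3 × 10^4/well and exposed to 0.00098–64 μM (nine 4-fold steps) or 0.1% DMSO vehicle for 48 h. CCK-8 then added for 4 h; absorbance read at 450 nm. IC50 taken from dose–response curves; mean ± SD of three independent experiments.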
A general note: Tetrazolium assays rely on reduction of a dye to a coloured formazan, in cell work by metabolically active cells.

The subject of another data set is A549. In words: Antiproliferative activity against human A549 cells assessed as inhibition of cell proliferation measured after 48 hrs by CCK-8 assay. The format is functional, cell-based. The settings on record: A549, 48 h. The procedure, abridged: as §1
The subject of a further data set is MCF7. In words: Antiproliferative activity against human MCF7 cells assessed as inhibition of cell proliferation measured after 48 hrs by CCK-8 assay. Type of data set: functional, cell-based. The settings on record: MCF7, 48 h.
Another data set has as its system HeLa. Kind of data set: Antiproliferative activity against human HeLa cells assessed as inhibition of cell proliferation measured after 48 hrs by CCK-8 assay. Type of data set: functional, cell-based. The procedure, abridged:
as §1

The test system of a further data set is HCT-116. Kind of data set: Antiproliferative activity against human HCT-116 cells assessed as inhibition of cell proliferation measured after 48 hrs by CCK-8 assay. Type of data set: functional, cell-based. As to conditions: HCT-116, 48 h. The procedure, abridged: as §1
The nature of data set [1]: Metabolic stability in mouse liver microsomes assessed as half life in presence of NADPH at 0.5 uM measured after 4 hrs by LC/MS method. Type of data set: ADME, Microsome. For orientation: Microsomes from liver hold many membrane-bound enzymes, among them those of drug oxidation.
A short description of data set [2]: Metabolic stability in human liver microsomes assessed as half life in presence of NADPH at 0.5 uM measured after 4 hrs by LC/MS method. Type of data set: ADME, Microsome.

Regarding `COc1cc(-c2ccnc3cc(-c4ccc(C(F)(F)F)cc4)nn23)cc(OC)c1OC`, the IC50 in the data set on B16-F0 was 1.77 µM; in the data set with A549 it was 2.07 µM; in the data set on MCF7 it was 2.44 µM; with HeLa, 1.84 µM; in the data set on HCT-116 it was 1.86 µM.
Taken in the same sequence, the figures for `COc1cc(-c2ccnc3cc(-c4cccc(C)c4)nn23)cc(OC)c1OC` were 2.22 µM, 5.73 µM, 1.08 µM, 4.23 µM and 6.15 µM.
In the case of `COc1cc(-c2ccnc3cc(-c4ccc5ccn(C)c5c4)nn23)cc(OC)c1OC`, the IC50 with B16-F0 stood at 0.657 µM; in the data set on A549, 0.829 µM; with MCF7, 0.074 µM; with HeLa, 0.187 µM; in the data set with HCT-116, 1.04 µM.
Take `COc1ccc(-c2cc3nccc(-c4cc(OC)c(OC)c(OC)c4)n3n2)cc1`: the IC50 with B16-F0 was determined as 1.41 µM; in the data set with A549, 0.376 µM; in the data set with MCF7, 0.125 µM; with HeLa, 0.373 µM; in the data set on HCT-116, 0.404 µM.
On the same counts, the results for `COc1cc(-c2ccnc3cc(-c4cn(C)c5ccccc45)nn23)cc(OC)c1OC` are 0.185 µM, 1.34 µM, 0.095 µM, 0.399 µM and 0.762 µM.
Taken in the same sequence, the figures for `COc1cc(-c2ccnc3cc(-c4ccc(Cl)cc4)nn23)cc(OC)c1OC` were 4.09 µM, 3.06 µM, 2.32 µM, 1.49 µM and 3.33 µM.
Taken in the same sequence, the figures for `COc1ccc(-c2cc3nccc(-c4cc(OC)c(OC)c(OC)c4)n3n2)cc1F` were 3.95 µM, 0.545 µM, 0.183 µM, 0.236 µM and 2.84 µM.
For `COc1cc(-c2ccnc3cc(-c4c[nH]c5ccccc45)nn23)cc(OC)c1OC`, the IC50 with B16-F0 is 0.04 µM; in the data set on A549 it was 0.029 µM; with MCF7 it was 0.085 µM; in the data set with HeLa, 0.195 µM; in the data set with HCT-116 it was 0.035 µM.
`COc1cc(-c2ccnc3cc(-c4ccc(C(C)(C)C)cc4)nn23)cc(OC)c1OC`: the IC50 with B16-F0, with A549, with MCF7, with HeLa and in the data set on HCT-116 was more than 10 µM throughout.
As to `COc1cc(-c2ccnc3cc(-c4ccc5cc[nH]c5c4)nn23)cc(OC)c1OC`, the IC50 stood at 0.055 µM with B16-F0; 0.17 µM with A549; 0.023 µM in the data set with MCF7; 0.125 µM in the data set with HeLa; 0.187 µM in the data set with HCT-116.
Take `COc1cc(-c2ccnc3cc(-c4cn(C(=O)OC(C)(C)C)c5ccccc45)nn23)cc(OC)c1OC`: the IC50 in the data set with B16-F0 was 3.07 µM; in the data set on A549, 2.06 µM; in the data set on MCF7, 0.268 µM; with HeLa, 3.77 µM; in the data set with HCT-116, 5.72 µM.
`COc1cc(-c2cc3nccc(-c4c[nH]c5ccccc45)n3n2)cc(OC)c1OC`: the IC50 in the data set with B16-F0, with A549, in the data set with MCF7, in the data set with HeLa and with HCT-116 was more than 10 µM each time.
For the molecule `C=Cc1ccc(-c2cc3nccc(-c4cc(OC)c(OC)c(OC)c4)n3n2)cc1`, the IC50 in the data set on B16-F0 was found to be 0.788 µM; with A549, 1.03 µM; in the data set on MCF7, 0.193 µM; in the data set on HeLa, 0.882 µM; in the data set with HCT-116, 1.05 µM.
On the same counts, the results for `COc1cc(-c2ccnc3c(-c4c[nH]c5ccccc45)cnn23)cc(OC)c1OC` are more than 10 µM, more than 10 µM, more than 10 µM, more than 10 µM and more than 10 µM.
`COc1cc(-c2cc3nccc(-c4cc(OC)c(OC)c(OC)c4)n3n2)cc(OC)c1OC`: the IC50 with B16-F0, with A549, in the data set on MCF7, in the data set with HeLa and with HCT-116 was more than 10 µM in each case.
Take `Cc1ccc(-c2cc3nccc(-c4ccc(F)cc4)n3n2)cc1`: the IC50 in the data set on B16-F0, in the data set with A549, in the data set with MCF7, in the data set with HeLa and with HCT-116 was more than 10 µM each time.
On to `COc1cc(-c2ccnc3cc(-c4ccc(N(C)C)cc4)nn23)cc(OC)c1OC`, for which the IC50 is 0.702 µM with B16-F0; 1.1 µM with A549; 0.044 µM in the data set with MCF7; 0.378 µM in the data set with HeLa; 2.05 µM in the data set with HCT-116.
Turning to `COc1cc(-c2ccnc3cc(-c4cccc(C#N)c4)nn23)cc(OC)c1OC`, the IC50 with B16-F0, in the data set on A549, in the data set with MCF7, in the data set on HeLa and in the data set with HCT-116 was more than 10 µM throughout.
As to `COc1cc(-c2ccnc3cc(-c4ccc(CO)cc4)nn23)cc(OC)c1OC`, the IC50 was determined as 1.09 µM with B16-F0; 1.1 µM in the data set with A549; 1.07 µM with MCF7; 0.456 µM with HeLa; 0.861 µM with HCT-116.
As to `Cn1ccc2cc(-c3cc4nccc(-c5ccc(F)cc5)n4n3)ccc21`, the IC50 in the data set with B16-F0 worked out at 4.78 µM; with A549, 3.52 µM; in the data set on MCF7 it was 4.58 µM; with HeLa, 5.21 µM; in the data set with HCT-116, 2.16 µM.
On the same counts, the results for `COc1ccc(-c2cc3nccc(-c4cc(OC)c(OC)c(OC)c4)n3n2)cc1[N+](=O)[O-]` are more than 10 µM, more than 10 µM, more than 10 µM, more than 10 µM and more than 10 µM.
Regarding `COc1cc(C(=O)c2csc(-c3ccccc3)n2)cc(OC)c1OC`, the figures for the half-life at 0.5 µM in data set [1] and in data set [2] were less than 5 min and 17 min, respectively.
Turning to `COc1ccc(-c2cc3nccc(-c4cc(OC)c(OC)c(OC)c4)n3n2)cc1N`, the IC50 turned out to be 0.088 µM in the data set on B16-F0; 0.138 µM in the data set with A549; 0.027 µM with MCF7; 0.283 µM with HeLa; 0.251 µM in the data set with HCT-116.
For `CCOC(=O)c1ccc(-c2cc3nccc(-c4cc(OC)c(OC)c(OC)c4)n3n2)cc1`, the IC50 in the data set with B16-F0, in the data set on A549, in the data set with MCF7, in the data set on HeLa and with HCT-116 was more than 10 µM each time.
Consider `COc1cc(-c2ccnc3cc(-c4ccc(F)cc4)nn23)cc(OC)c1OC`, for which the IC50 in the data set with B16-F0 came to 4.54 µM; in the data set on A549 it was 3.8 µM; with MCF7 it was 1.28 µM; in the data set with HeLa it was 5.84 µM; with HCT-116, 5.03 µM.
On the same counts, the results for `COc1cc(-c2ccnc3cc(-c4cnn(C)c4)nn23)cc(OC)c1OC` are 1.24 µM, 1.15 µM, 0.274 µM, 1.83 µM and 2.11 µM.
Consider `CCn1c2ccccc2c2cc(-c3cc4nccc(-c5cc(OC)c(OC)c(OC)c5)n4n3)ccc21`, for which the IC50 in the data set with B16-F0 came to 1.8 µM; with A549 it was 0.643 µM; in the data set on MCF7, 0.242 µM; in the data set with HeLa it was 0.16 µM; in the data set on HCT-116, 1.53 µM.
For `COc1cc(-c2ccnc3cc(-c4ccc(C)c(C)c4)nn23)cc(OC)c1OC`, the IC50 was determined as 0.391 µM in the data set on B16-F0; 0.272 µM with A549; 0.026 µM with MCF7; 0.241 µM in the data set with HeLa; 0.261 µM in the data set with HCT-116.
On the same counts, the results for `COc1cc(-c2ccnc3cc(-c4ccc(C(C)=O)cc4)nn23)cc(OC)c1OC` are 3.93 µM, 4.1 µM, 5.23 µM, 1.81 µM and 4.39 µM.
`COc1cc(-c2ccnc3cc(-c4ccc5c(cnn5C)c4)nn23)cc(OC)c1OC`: the IC50 amounted to 1.47 µM in the data set with B16-F0; 0.233 µM in the data set on A549; 0.279 µM in the data set with MCF7; 0.097 µM in the data set with HeLa; 2.44 µM in the data set with HCT-116.
Consider `COc1cc(-c2ccnc3cc(-c4ccccc4)nn23)cc(OC)c1OC`, for which the IC50 with B16-F0 was determined as 4.73 µM; in the data set on A549, 0.208 µM; with MCF7 it was 0.254 µM; in the data set with HeLa it was 0.458 µM; in the data set on HCT-116 it was 3.88 µM.
On the same counts, the results for `COc1cc(-c2ccnc3cc(-c4cn(CO)c5ccccc45)nn23)cc(OC)c1OC` are 0.093 µM, 0.167 µM, 0.019 µM, 0.103 µM and 0.128 µM.
Taken in the same sequence, the figures for `COc1cc(-c2ccnc3cc(-c4ccc(N5CCOCC5)cc4)nn23)cc(OC)c1OC` were more than 10 µM, more than 10 µM, more than 10 µM, more than 10 µM and more than 10 µM.
